Insulin prom act – activators of insulin promoter-driven GFP, primary screen, imaging, TRM-6 cells, eGFP reporter, cell count; plate-scaled: unstimulated 0, stimulated control 100; activation, % at 2 µM; 0.81% of 130,000 active;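 active = activation at 2 µM above a set limit, confirmed on inspection of the cell images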;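 note: share of cells whose green reporter signal exceeds an intensity cutoff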
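Material: Human fetal islet-derived TRM-6 cells with tamoxifen-inducible insulin promoter–eGFP reporter | Medium: Low-glucose (5.5 mM) medium with tamoxifen | Probe or stimulus: Tamoxifen inducer, 0.75 µM, in seeding medium | Schedule: Tamoxifen pre-incubation 15 h overnight, then compound exposure 48 h at 37 °C | Detection: High-content imaging of fixed cells with Hoechst nuclear stain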
* marks the source's active call; other numbers are inactive results. Shown is part of a subset that was picked to be rich in hits.

Results for CN(C)/C=N/c1nc2nccc(-c3cccc(Cl)c3)n2n1 ?
Insulin prom act: 0

Results for O=C(CSc1n[nH]c(-c2ccccc2Br)n1)NCCN1C(=O)CSC1=O ?
Insulin prom act: 194

Results for NS(=O)(=O)c1ccc(CCNC(=O)C2CCN(S(=O)(=O)c3cnc[nH]3)CC2)cc1 ?
Insulin prom act: 5

Results for CCOC(=O)Cc1csc(NC(=O)CSc2nnc3ccccn23)n1 ?
Insulin prom act: 9

Results for Cc1ccnc(NC(=O)CS(=O)(=O)Cc2ccccc2)c1 ?
Insulin prom act: 550*

Results for CCOC(=O)c1nn(-c2ccc(Cl)cc2)c2nnc(Cc3ccccc3)c(=O)n12 ?
Insulin prom act: -3

How did COc1cc(/C=N/NC(=O)C(C)n2nnc3ccccc32)ccc1O (configuration not stated) do in these assays?
Insulin prom act: -10

Results for CCOC(=O)/C(C#N)=C\c1cccnc1 ?
Insulin prom act: 7

How did N#Cc1c2c(nc(N)c1-c1ccccc1)CCCCC2 do in these assays?
Insulin prom act: -9

What do the screens show for `Cc1ccc(C)n1-c1sc2c(c1C#N)CCC(C)C2` (configuration not stated)?
Insulin prom act: -1

Results for N#CC1=C(N)OC2=C(C(=O)CCC2)C1c1ccc(OC(=O)N2CCOCC2)cc1 (configuration not stated) ?
Insulin prom act: 0

What do the screens show for `CCOP(=O)(c1ccc(N(C)C)cc1)C(O)c1ccc(Cl)cc1` (configuration not stated)?
Insulin prom act: 0

Results for CC(C)NC(=O)COc1ccc(Cl)cc1Cl ?
Insulin prom act: 6

What do the screens show for `CCOC(=O)CC(NC(=O)c1cccc2c1C(=O)N(Cc1cccnc1)C2)c1ccc(OCC)c(OC)c1` (configuration not stated)?
Insulin prom act: -7

Results for O=S(=O)(NCc1ccco1)N1CCOCC1 ?
Insulin prom act: 494*

What do the screens show for `CCCOC(=O)c1c(NC(=O)C2CCCO2)sc(C(=O)OC)c1C` (configuration not stated)?
Insulin prom act: 567*

Results for CCn1c(SCC(=O)Nc2ccc(S(=O)(=O)Nc3ccccn3)cc2)nnc1-c1ccncc1 ?
Insulin prom act: 569*

What do the screens show for `Cc1sc2ncn(CC(=O)OC(C)C(=O)NC(C)(C)C)c(=O)c2c1C` (configuration not stated)?
Insulin prom act: -9

How did O=C1NN(c2ccc(F)cc2)C(=O)/C1=C\C=C\c1ccco1 do in these assays?
Insulin prom act: 3

How did S=C(NCc1ccccc1)N1CCn2cccc2C1c1cccnc1 (configuration not stated) do in these assays?
Insulin prom act: 124*

Results for C[N+]1(CCC(=O)c2ccccc2)CCCCC1 ?
Insulin prom act: -64

How did Clc1ccc2c(c1)C(N1CCNCC1)Cc1ccccc1S2 (configuration not stated) do in these assays?
Insulin prom act: 507*

What do the screens show for `O=C(OCCN1C(=O)c2cccc3c(N4CCOCC4)ccc(c23)C1=O)c1cc(Cl)cc(Cl)c1`?
Insulin prom act: 204*

What do the screens show for `O=C1c2ccccc2C(=O)N1CCCc1c[nH]c2ccc(Cl)cc12`?
Insulin prom act: 106

Results for Cc1cccc(N2CCN(C(=S)NCc3ccco3)CC2)c1C ?
Insulin prom act: -4

What do the screens show for `O=C(CCn1c(=O)oc2ccccc21)N1CCN(c2ccccc2Cl)CC1`?
Insulin prom act: 128

Results for COc1ccc(CNc2nc3c(c(C(F)(F)F)n2)CCCCC3)cc1 ?
Insulin prom act: 4

What do the screens show for `COc1ccc(OC(C)C(=O)Nc2cccc(OC)c2)cc1` (configuration not stated)?
Insulin prom act: -8

How did COc1cc2c(cc1OC)C(=S)NC(C)(C)C2 do in these assays?
Insulin prom act: -7

How did COc1ccc(-n2c(C)cc(/C=C3\SC(=S)N(Cc4ccco4)C3=O)c2C)cc1 do in these assays?
Insulin prom act: 245*

How did COC(=O)C1=C(C)NC(C)=C(C(=O)OC)C1C(=O)OCC(=O)N1c2ccccc2CC1C (configuration not stated) do in these assays?
Insulin prom act: -10

How did O=C1S/C(=C\c2ccc(N3CCOCC3)o2)C(=O)N1Cc1c(F)cccc1Cl do in these assays?
Insulin prom act: 0

Results for CNC(=O)C(=O)N/N=C/c1ccc(Br)cc1 ?
Insulin prom act: -71

How did O=C(Nc1c(C(=O)NCc2ccco2)cnn1-c1ccccc1)c1cccc(F)c1 do in these assays?
Insulin prom act: 287*

What do the screens show for `Cc1nn(CC(=O)O)c(=O)c2ccccc12`?
Insulin prom act: -9

Results for C[C@H](NC(=O)c1ccco1)C(=O)Nc1ccc(S(=O)(=O)N2CCCC2)cc1 ?
Insulin prom act: -4

What do the screens show for `CCn1c(SCC(=O)Nc2ccccc2)nnc1-c1ccc(S(=O)(=O)N2CCOCC2)cc1`?
Insulin prom act: -3

What do the screens show for `Cn1c(SCC(=O)N2CCOCC2)nc(O)cc1=O`?
Insulin prom act: -7

How did CCCNC(=O)c1cc2nc(-c3ccccc3)cc(C(F)(F)F)n2n1 do in these assays?
Insulin prom act: 0

How did O=C(OCn1ncc(Cl)c(Cl)c1=O)c1ccc(F)cc1 do in these assays?
Insulin prom act: 243*

What do the screens show for `COCCN(C(=O)/C=C/c1ccccc1)c1nnc(-c2cccnc2)s1`?
Insulin prom act: -5

How did C=CCNC(=O)C1CCN(c2c([N+](=O)[O-])cc(C(F)(F)F)cc2[N+](=O)[O-])CC1 do in these assays?
Insulin prom act: 0

Results for CCc1c(C)c(C#N)c2nc3ccccc3n2c1N1CCN(c2cc(C)ccn2)CC1 ?
Insulin prom act: -3

What do the screens show for `Cc1ccc(Sc2c(C)nn(C(=O)c3cccc(S(=O)(=O)N4CCOCC4)c3)c2C)cc1`?
Insulin prom act: -3

How did Cc1ccc(S(=O)(=O)N2CCC(=O)N(CCOCc3ccc(Cl)cc3)CC2)cc1 do in these assays?
Insulin prom act: -5

What do the screens show for `CN(C)c1ccc(/C=C/C(O)=C2/C(=O)N(C)C3(C)CC2c2ccccc2O3)cc1` (configuration not stated)?
Insulin prom act: 64

What do the screens show for `O=C1S/C(=C/c2ccc(N3CCOCC3)o2)C(=O)N1Cc1ccc(F)cc1`?
Insulin prom act: 6

How did Nc1ccc(N(c2ccccc2)c2ccc(N)cc2)cc1 do in these assays?
Insulin prom act: 0

Results for CC[n+]1c(/C=C/N(C)c2ccccc2)oc2ccc(F)cc21 ?
Insulin prom act: 6

Results for Cn1c(SCC(=O)Nc2ccccc2F)nnc1-c1cc2ccccc2o1 ?
Insulin prom act: 9

What do the screens show for `CCCn1c(OC)nc2c1c(=O)n(C)c(=O)n2C`?
Insulin prom act: 0

Results for O=C(CSc1nnc(-c2ccco2)o1)c1ccccc1Cl ?
Insulin prom act: 0

How did CC(C)N1CCN(CC#Cc2ccccc2)CC1CCO (configuration not stated) do in these assays?
Insulin prom act: 0

Results for COc1cccc(C2=NN(C(=O)c3cccs3)C(O)(C(F)(F)F)C2)c1 (configuration not stated) ?
Insulin prom act: 7

Results for Cc1c(N2C(=O)C(C)SC23C(=O)Nc2ccccc23)c(=O)n(-c2ccccc2)n1C (configuration not stated) ?
Insulin prom act: 3

Assay outcomes as filed in PubChem BioAssay.
